According to ChEMBL document CHEMBL3046020, “Enantioselectivity in the phytotoxicity of herbicide imazethapyr” (2009):

How the values were obtained:
Zea mays [1] = assay: Phytotoxicity in Zea mays assessed (maize) as total root length measured per plant at 800 ug/L measured 5 days post compound treatment (reference value: 12.32 +/- 1.46 cm); assay type: functional
Zea mays [2] = assay: Phytotoxicity in Zea mays (maize) assessed as shoot dry weight assessed per 10 plants at 200 ug/L measured 5 days post compound treatment (reference value: 101.2 +/- 4.5 mg); assay type: functional
Zea mays [3] = assay: Phytotoxicity in Zea mays (maize) assessed as shoot dry weight assessed per 10 plants at 100 ug/L measured 5 days post compound treatment (reference value: 101.2 +/- 4.5 mg); assay type: functional
Zea mays [4] = assay: Phytotoxicity in Zea mays assessed (maize) as total root length measured per plant at 400 ug/L measured 5 days post compound treatment (reference value: 12.32 +/- 1.46 cm); assay type: functional
Zea mays [5] = assay: Phytotoxicity in Zea mays (maize) assessed as root dry weight assessed per 10 plants at 800 ug/L measured 5 days post compound treatment (reference value: 42.8 +/- 0.7 mg); assay type: functional
Zea mays [6] = assay: Phytotoxicity in Zea mays assessed (maize) as total root length measured per plant at 200 ug/L measured 5 days post compound treatment (reference value: 12.32 +/- 1.46 cm); assay type: functional
Zea mays [7] = assay: Phytotoxicity in Zea mays (maize) assessed as shoot dry weight assessed per 10 plants at 400 ug/L measured 5 days post compound treatment (reference value: 101.2 +/- 4.5 mg); assay type: functional
Zea mays [8] = assay: Increase in root diameter in Zea mays (maize) seedlings at 100 to 800 ug/L; assay type: functional, organism-based
Summary of the method: (§1)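 Maize seedlings were grown in a chamber (12 h light, 10,000 lx, 25/20 °C, 60% RH) for five days under graded levels of S-(+)-, R-(-)- or racemic IM. Root diameter, volume, surface area and tip number were measured per plant with an automatic root scanner. Values are means ± SD of three replicates of 10 randomly selected seedlings each.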

Zea mays [9] = assay: Phytotoxicity in Zea mays (maize) assessed as total root length measured per plant at 100 ug/L measured 5 days post compound treatment (reference value: 12.32 +/- 1.46 cm); assay type: functional
Zea mays [10] = assay: Effect on root surface area in Zea mays (maize) seedlings at 100 to 800 ug/L; assay type: functional, organism-based; summary of the method: as §1
Zea mays [11] = assay: Phytotoxicity in Zea mays (maize) assessed as shoot dry weight assessed per 10 plants at 800 ug/L measured 5 days post compound treatment (reference value: 101.2 +/- 4.5 mg); assay type: functional
Zea mays [12] = assay: Phytotoxicity in Zea mays (maize) assessed as root dry weight assessed per 10 plants at 200 ug/L measured 5 days post compound treatment (reference value: 42.8 +/- 0.7 mg); assay type: functional
Zea mays [13] = assay: Reduction of root hair growth in Zea mays (maize) seedlings at 400 ug/L measured 48 hr post dose by microscopy; assay type: functional, organism-based
Summary of the method: (§2)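 Maize seedlings with primary roots about 2 mm long were moved to 0 or 400 µg L-1 S-(+)-, R-(-)- or racemic IM solution. After 48 h, root tips (border cells) and the densest root-hair zone were examined and photographed under a light microscope. Growth chamber: 12 h light, 25/20 °C, 60% RH.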

Zea mays [14] = assay: Phytotoxicity in Zea mays (maize) assessed as root dry weight assessed per 10 plants at 400 ug/L measured 5 days post compound treatment (reference value: 42.8 +/- 0.7 mg); assay type: functional
Zea mays [15] = assay: Phytotoxicity in Zea mays (maize) assessed as shoot height at 200 ug/L measured 5 days post compound treatment (reference value: 6.89 +/- 0.30 cm); assay type: functional
Zea mays [16] = assay: Phytotoxicity in Zea mays (maize) assessed as shoot height at 800 ug/L measured 5 days post compound treatment (reference value: 6.89 +/- 0.30 cm); assay type: functional
Zea mays [17] = assay: Effect on root volume in Zea mays (maize) seedlings at 100 to 800 ug/L; assay type: functional, organism-based; summary of the method: as §1
Zea mays [18] = assay: Reduction in root tips in Zea mays (maize) seedlings at 100 to 800 ug/L; assay type: functional, organism-based; summary of the method: as §1
Zea mays [19] = assay: Phytotoxicity in Zea mays (maize) assessed as shoot height at 400 ug/L measured 5 days post compound treatment (reference value: 6.89 +/- 0.30 cm); assay type: functional
Zea mays [20] = assay: Phytotoxicity in Zea mays (maize) assessed as shoot height at 100 ug/L measured 5 days post compound treatment (reference value: 6.89 +/- 0.30 cm); assay type: functional
Zea mays [21] = assay: Phytotoxicity in Zea mays (maize) assessed as root dry weight assessed per 10 plants at 100 ug/L measured 5 days post compound treatment (reference value: 42.8 +/- 0.7 mg); assay type: functional
Zea mays [22] = assay: Induction of ultrastructure damage of root tip statocytes in Zea mays (maize) seedlings assessed as destruction of mitochondria envelope membranes at 400 ug/L measured 48 hr post dose by transmission electron microscopy; assay type: functional, organism-based
Summary of the method: (§3)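 Maize seeds surface-sterilized in 10% NaOCl for 10 min, soaked 12 h, germinated on moist gauze. Root-tip sections of 1-3 mm were fixed in 4% glutaraldehyde, postfixed in OsO4 and embedded in Spurr's resin. 80 nm sections were viewed by TEM at 60 kV.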

Zea mays [23] = assay: Induction of ultrastructure damage of root tip statocytes in Zea mays (maize) seedlings assessed as reduction in organelle size at 400 ug/L measured 48 hr post dose by transmission electron microscopy; assay type: functional, organism-based; summary of the method: as §3
Zea mays [24] = assay: Induction of ultrastructure damage of root tip statocytes in Zea mays (maize) seedlings assessed as reduction in starch grain size at 400 ug/L measured 48 hr post dose by transmission electron microscopy; assay type: functional, organism-based; summary of the method: as §3
Zea mays [25] = assay: Induction of ultrastructure damage of root tip statocytes in Zea mays seedlings (maize) assessed as dictyosomers swelling at 400 ug/L measured 48 hr post dose by transmission electron microscopy; assay type: functional, organism-based; summary of the method: as §3
Zea mays [26] = assay: Reduction in root tips in Zea mays (maize) seedlings at 100 ug/L; assay type: functional, organism-based; summary of the method: as §1
Zea mays [27] = assay: Induction of ultrastructure damage of root tip statocytes in Zea mays (maize) seedlings assessed as induction of cell wall thickening at 400 ug/L measured 48 hr post dose by transmission electron microscopy; assay type: functional, organism-based; summary of the method: as §3
Zea mays [28] = assay: Induction of ultrastructure damage of root tip statocytes in Zea mays (maize) seedlings at 400 ug/L measured 48 hr post dose by transmission electron microscopy; assay type: functional, organism-based; summary of the method: as §3
Zea mays [29] = assay: Reduction of sloughing of border cells from root tips in Zea mays (maize) seedlings at 400 ug/L measured 48 hr post dose by microscopy; assay type: functional, organism-based; summary of the method: as §2
Zea mays [30] = assay: Effect on cell organelles in root tip statocytes in Zea mays (maize) seedlings at 400 ug/L measured 48 hr post dose by transmission electron microscopy; assay type: functional, organism-based; summary of the method: as §3

Compound | Activity (Zea mays [1]) [cm] | Activity (Zea mays [2]) [mg] | Activity (Zea mays [3]) [mg] | Activity (Zea mays [4]) [cm] | Activity (Zea mays [5]) [mg] | Activity (Zea mays [6]) [cm] | Activity (Zea mays [7]) [mg] | Activity (Zea mays [8]) | Activity (Zea mays [9]) [cm] | Activity (Zea mays [10]) | Activity (Zea mays [11]) [mg] | Activity (Zea mays [12]) [mg] | Activity (Zea mays [13]) | Activity (Zea mays [14]) [mg] | Activity (Zea mays [15]) [cm] | Activity (Zea mays [16]) [cm] | Activity (Zea mays [17]) | Activity (Zea mays [18]) | Activity (Zea mays [19]) [cm] | Activity (Zea mays [20]) [cm] | other results
CCc1cnc(C2=NC(C)(C(C)C)C(=O)N2)c(C(=O)O)c1 (racemic) [IMAZETHAPYR] | 5.2 | 107.8 | 92.4 | 5.5 | 29 | 7.4 | 83.3 | Toxic | 8.1 | Toxic | 73.4 | 34.6 | Non-toxic | 26.4 | 6.2 | 4 | Toxic | Toxic | 4.6 | 6.3 | Activity (Zea mays [21]): 36.1 mg
CCc1cnc(C2=N[C@](C)(C(C)C)C(=O)N2)c(C(=O)O)c1 [R-(-)-IMAZETHAPYR] | 4.8 | 91.9 | 90.3 | 4.9 | 25.2 | 6.4 | 61.4 | Toxic | 7.7 | Toxic | 57.1 | 30.5 | Toxic | 25.7 | 5.9 | 3.4 | Toxic | Toxic | 3.9 | 6.2 | Activity (Zea mays [22]): Toxic; Activity (Zea mays [23]): Toxic; Activity (Zea mays [24]): Toxic; Activity (Zea mays [25]): Toxic; Activity (Zea mays [26]): Toxic; Activity (Zea mays [27]): Toxic; Activity (Zea mays [28]): Toxic; Activity (Zea mays [29]): Toxic; Activity (Zea mays [21]): 33.8 mg
CCc1cnc(C2=N[C@@](C)(C(C)C)C(=O)N2)c(C(=O)O)c1 [S-(+)-IMAZETHAPYR] | 6.1 | 101.3 | 100 | 7.2 | 29.6 | 8.9 | 85.4 | Non-toxic | 9.4 | Toxic | 75.6 | 35.1 | Non-toxic | 30.3 | 6.3 | 5.1 | Toxic | Toxic | 5.7 | 6.5 | Activity (Zea mays [30]): Non-toxic; Activity (Zea mays [24]): Non-toxic; Activity (Zea mays [26]): Non-toxic; Activity (Zea mays [28]): Non-toxic; Activity (Zea mays [21]): 36.6 mg
